What was measured:
thrombin [1] = target: T1, thrombin (Homo sapiens, UniProt P00734); experiment: Michaelis-Menten kinetics of Spectrozyme TH hydrolysis; assay type: biochemical; conditions: Michaelis-Menten kinetic studies
How it was run: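 Thrombin hydrolysis of Spectrozyme TH, a chromogenic substrate, was read spectrophotometrically at pH 7.4 and 25 °C. The substrate was varied at several test compound levels up to 40 μM. VMAX and KM were taken from Michaelis-Menten analysis to assign the inhibition mechanism.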

[2] = system: recombinant thrombin mutants (exosite 2 Ala replacements); experiment: Inhibition of recombinant exosite 2 alanine mutant versus wild-type thrombins; assay type: biochemical; conditions: 11 single Ala mutants of exosite 2, Spectrozyme TH, pH 7.4, 25 °C
[3] = target: thrombin cleavage of human fibrinogen (Homo sapiens, UniProt P00734); experiment: PAGE densitometry of thrombin cleavage of fibrinogen; assay type: biochemical; conditions: for Maximal inhibition of fibrinogen cleavage (ΔY against fibrinogen): saturating inhibitor, 4.7 μM fibrinogen, 6 nM thrombin, pH 7.4, 25 °C
How it was run: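 Thrombin (6 nM) cleaved human fibrinogen (4.7 μM) with test compound at 0 to 150 μM. Fibrinogen cleavage was monitored by polyacrylamide gel electrophoresis.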

thrombin [4] = target: T1, thrombin; experiment: Thrombin inhibition, chromogenic substrate hydrolysis assay; assay type: biochemical; conditions: 20 mM Tris-HCl pH 7.4, 25 mM CaCl2, 100 mM NaCl, 0.1% PEG 8000, 25 °C, ± 1 S.E.
thrombin [5] = target: T1, thrombin; conditions: inhibition of human thrombin by peptides; cited from earlier work

Compound | Mechanism of inhibition (thrombin [1]) | IC50 of mutant versus wild-type thrombin [2] | Maximal inhibition of fibrinogen cleavage (ΔY against fibrinogen) [3] | Fibrinogen cleavage continuing at saturating inhibitor ([3]; saturating levels of inhibitor) | ΔY (efficacy of inhibition) (thrombin [4]) | IC50 (thrombin [5]) [µM]
CCOC(=O)c1c(C)oc2cc(OCCc3ccccc3)c(OCc3oc4cc(OC)c(OS(=O)(=O)[O-])cc4c3C(=O)OCC)cc12.[Na+] [2c] | noncompetitive inhibitor | virtually no difference in IC50 between wild-type and mutant thrombin except for Arg233Ala and Lys235Ala proteins | about 70±8% | approximately 30% | – | –
CCOC(=O)c1c(C)oc2cc(OCc3ccccc3)c(OCc3oc4cc(OCC5CCCCC5)c(OS(=O)(=O)[O-])cc4c3C(=O)OCC)cc12.[Na+] [2i] | mixed inhibition | potency changed significantly for several mutants including Arg165Ala, Lys169Ala, Arg175Ala, Arg233Ala and Lys236Ala | greater than 90% | – | – | –
CCOC(=O)c1c(C)oc2cc(OCC3CCCCC3)c(OCc3oc4cc(OCC5CCCCC5)c(OS(=O)(=O)[O-])cc4c3C(=O)OCC)cc12.[Na+] [2h] | – | – | – | – | ~ 90% | –
Fibrinogen peptide (410 – 427): allosteric peptide inhibitor of thrombin, literature value from ref 18 | – | – | – | – | – | 130
